Source: ChEMBL document CHEMBL6103596, “Design, Synthesis, and Biological Evaluation of BODIPY-Caged Resiquimod as a Dual-Acting Phototherapeutic” (J Med Chem, 2025)
Activity calls are given as the source filed them. The rule behind the calls is not given here.

Legend:
[1] = Photorelease activity of the compound in aqueous solution at 30 uM under 647 nm 400mW LED light by 1H NMR spectroscopy analysis; format: ADME; details: buffer, time 10-40 min
[2] = Induction of hydroxyl radical assessed as DMPO-OH radical adduct formation under light irradiation measured after 10 mins by ESR spectra analysis; format: functional
Method in brief: (§1)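 ESR spectra recorded with DMPO as spin trap to detect superoxide and/or hydroxyl radical adducts, before and after 10 min irradiation of compound.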

[3] = Thermal stability of compound in DMSO-d6 at 37.5 degree C measured after 2 days by 1H NMR spectroscopy analysis relative to control; format: physicochemical; details: 48 h; time 2 day
Method in brief: (§2)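 Compound in DMSO-d6 followed by 1H NMR. Degradation taken from the intensity of three signals (one resiquimod, one BODIPY, and the linkage NH), each relative to the DMSO-d6 internal standard, and the three averaged.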

[4] = Thermal stability of compound in DMSO-d6 at 37.5 degree C measured after 1 day by 1H NMR spectroscopy analysis relative to control; format: physicochemical; details: 24 h; method in brief: as §2
[5] = Thermal stability of compound in DMSO-d6 at 37.5 degree C measured after 3 days by 1H NMR spectroscopy analysis relative to control; format: physicochemical; details: 72 h; time 3 day; method in brief: as §2
[6] = Induction of superoxide anion radical assessed as DMPO-O2 radical adduct formation under dark condition measured after 10 mins by ESR spectra analysis; format: functional; method in brief: as §1
[7] = Photophysical property of the compound assessed as fluorescence quantum yield; format: physicochemical
[8] = Dark toxicity in human HeLa cells assessed as cell viability at 10 uM under dark condition and measured after 72 hrs by CCK-8 method relative to control; format: cell-based; details: read-out: Activity
Method in brief: (§3)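 A549, HaCaT and HeLa cells seeded at 2 × 10^3 cells/well in phenol red-free DMEM with 10% FBS. After 24 h, medium replaced with 1% DMSO containing 10 μM compound. After 90 min, one plate kept dark and one exposed to 530 or 650 nm LED (30 mW) for 15 min. Plates incubated 72 h, then CCK-8 read at 450 nm. Viability taken relative to dark control. Triplicates (HaCaT six).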

[9] = Induction of superoxide anion radical assessed as DMPO-O2 radical adduct formation under light irradiation measured after 10 mins by ESR spectra analysis; format: functional; method in brief: as §1
[10] = Dark toxicity in human A549 cells assessed as cell viability at 10 uM under dark condition and measured after 72 hrs by CCK-8 method relative to control; format: cell-based; details: read-out: Activity; method in brief: as §3
[11] = Upregulation of TNF-alpha mRNA expression in mouse RAW264.7 cells assessed as fold change at 100 nM preincubated with NAC followed by compound addition and measured after 30 mins under 650nm LED light irradiation by real-time PCR analysis; format: functional; details: 0.5 h
Method in brief: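 RAW264.7 cells seeded at 0.3 million per 35 mm dish. Next day, pretreated with 10 mM N-acetyl-cysteine for 30 min, then given 100 nM compound and 650 nm LED light for 30 min. Total RNA taken 24 h later and reverse transcribed with random primers. SYBR real-time PCR run for 40 cycles (95/60/72 °C). Quantities calculated by the Ct method. Results given as fold change, means ± SD.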

[12] = Dark toxicity in human HaCaT cells assessed as cell viability at 10 uM under dark condition and measured after 72 hrs by CCK-8 method relative to control; format: cell-based; details: read-out: Activity; method in brief: as §3

Activity [1]: Time-dependent-effect
Activity [3]: 11%
Activity [4]: 7%
Activity [5]: 15%
Activity [7]: 0.411
SMILES: CCOCc1nc2c(NC(=O)OCC3=C4C(C)=CC(/C=C/c5ccc(OCCOCCOCCOC)cc5)=[N+]4[B-](C)(C)n4c(/C=C/c5ccc(OCCOCCOCCOC)cc5)cc(C)c43)nc3ccccc3c2n1CC(C)(C)O
Activity [2]: inactive
Activity [6]: inactive
viability at 72 h, 10 µM [8]: 4%
Activity [9]: inactive
viability at 72 h, 10 µM [10]: 2%
fold change (FC) [11]: ~2
viability at 72 h, 10 µM [12]: 2%
